Molecules are shown by their SMILES. ≈ marks a conversion by molar mass, not a printed value.

One assay deals with H. pylori. The experiment in a line: In vitro assay against Helicobacter pylori, broth micro-well dilution method. The conditions noted are these: Helicobacter pylori, read-out: Mean of H. pylori inhibitory % MIC. Type of assay: cell-based. Put shortly: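 Test compound and clarithromycin (positive control) dissolved in DMSO and tested in 96-well plates at 125–0.24 µg against an H. pylori inoculum suspension. Readout: MTT colour at 620 nm on a microplate reader. MIC is the lowest concentration with no change in MTT colour. MIC90 (90% inhibition) is calculated from dose-response curves. Determinations done three times.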
For `O=c1cc(-c2ccc(O)cc2)oc2cc(O)cc(O)c12` [Compound 6, apigenin], the MIC was 1.95 µg/mL (≈ 7.22 µM).
`COC(=O)c1ccc(O)cc1` [Compound 9, methylparaben]: the minimum inhibitory concentration (MIC) was determined as 1.95 µg/mL (≈ 12.8 µM).
For the compound `CC[C@H]1OC(=O)[C@H](C)[C@@H](O[C@H]2C[C@@](C)(OC)[C@@H](O)[C@H](C)O2)[C@H](C)[C@@H](O[C@@H]2O[C@H](C)C[C@H](N(C)C)[C@H]2O)[C@](C)(OC)C[C@@H](C)C(=O)[C@H](C)[C@@H](O)[C@]1(C)O` [Clarithromycin, clarithromycin, reference compound], the MIC stood at 1.95 µg/mL (≈ 2.61 µM).
Regarding `COc1cc([C@H]2OC[C@H]3[C@@H]2CO[C@@H]3c2cc(OC)c(O)c(OC)c2)cc(OC)c1O` [Compound 4, syringaresinol], the MIC was 0.98 µg/mL (≈ 2.34 µM).
Still for that read-out and setting: next, `O=C(O)c1ccc(O)cc1` [Compound 10, p-hydroxybenzoic acid]: 0.48 µg/mL (≈ 3.48 µM); `COc1ccc(-c2cc(=O)c3c(O)cc(O[C@@H]4O[C@H](CO)[C@@H](O)[C@H](O)[C@H]4O)cc3o2)cc1O` [Compound 8, diosmetin-7-O-β-D-glucopyranoside]: 0.98 µg/mL (≈ 2.12 µM).

The same assay, now with this note: Table 2.
Regarding `COc1cc(-c2cc(=O)c3c(O)cc(O)cc3o2)ccc1O` [Compound 5, chrysoeriol], the “anti-H. pylori activity (in words)” value is “moderate to low inhibitory activities”.
With `O=c1cc(-c2ccc(O)c(O)c2)oc2cc(O)cc(O)c12` [Compound 7, luteolin], the “anti-H. pylori activity (in words)” value is “moderate to low inhibitory activities”.
For the compound `C=C[C@@]1(C)C=C2CC[C@@H]3[C@](C)(CCC[C@@]3(C)C(=O)O)[C@H]2CC1` [Compound 2, pimaric acid], the “anti-H. pylori activity (in words)” value is on record as “moderate to low inhibitory activities”.

For the origin of these results see article PMC10128457 (Pharmaceutical Biology, 2023).
